Experimental data as given in ChEMBL document CHEMBL1153032, “Benzhydrylquinazolinediones: novel cytosolic phospholipase A2alpha inhibitors with improved physicochemical properties” (Bioorg Med Chem, 2009).
≈ marks a conversion by molar mass, not a printed value.

What was measured:
MC9 [1] = assay: Inhibition of PGF2alpha production in DNP-BSA-stimulated mouse MC9 cells at 5 uM treated 15 mins before DNP-BSA challenge measured after 4 mins; format: functional
MC9 [2] = assay: Inhibition of LTB4 production in DNP-BSA-stimulated mouse MC9 cells at 5 uM treated 15 mins before DNP-BSA challenge measured after 4 mins; format: functional
[3] = Inhibition of cytosolic phospholipase A2alpha by GLU micelle assay
[4] = Lipophilicity, log D at pH 7.4; format: physicochemical; conditions: buffer
MC9 [5] = assay: Inhibition of PGF2alpha production in arachidonic acid-stimulated mouse MC9 cells at 5 uM treated 15 mins before arachidonic acid challenge measured after 4 mins; format: functional
[6] = Aqueous solubility after 18 hrs at pH 7.4; format: physicochemical
Procedure, shortened: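 Compound taken as 8 mg/mL DMSO stock; 13 µL added to 1.0 mL pH 7.4 buffer, mixed, left to settle 18 h at room temperature. Mixture filtered (0.2 µm), filtrate concentration read by UV plate reader. Solubility derived against a single-point standard.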

[7] = Permeability in buffer of pH 7.4 by PAMPA; format: ADME; conditions: read-out: permeability
Procedure, shortened: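 PAMPA: 5 mg/mL DMSO stock diluted 200-fold in pH 7.4 universal buffer (25 µg/mL) and placed in donor wells. Filter membrane coated with phosphatidylcholine in dodecane (20 mg/mL); acceptor holds pH 7.4 buffer. Sandwich left 18 h at rt. Donor, acceptor and reference concentrations read by UV. Effective permeability (Pe) calculated; triplicate runs averaged. Verapamil and theophylline run as QC standards.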

Blood = assay: Inhibition of TXB2 production in calcium ionophore A-23187-stimulated Sprague-Dawley rat whole blood after 10 mins; format: functional, tissue-based

Cc1c(CCOc2ccc(C(=O)O)cc2)c2cc(Cl)ccc2n1C(c1ccccc1)c1ccccc1
inhibition at 5 µM (MC9 [1]): 81%
inhibition at 5 µM (MC9 [2]): 96%
IC50 [3]: 3 µM
logD [4]: 6.1
inhibition at 5 µM (MC9 [5]): -8%

Cc1cccc(C)c1CS(=O)(=O)NCCc1c(CCCc2ccc(C(=O)O)cc2)c2cc(Cl)ccc2n1C(c1ccccc1)c1ccccc1
IC50 [3]: 0.014 µM

O=C(O)c1ccc(OCCCCCCCn2c(=O)n(C(c3ccccc3)c3ccccc3)c(=O)c3ccccc32)cc1
IC50 [3]: 71 µM

CSc1ccc2c(=O)n(C(c3ccccc3)c3ccccc3)c(=O)n(C/C=C/COc3ccc(C(=O)O)cc3)c2c1
IC50 [3]: 2 µM
logD [4]: 3.2
solubility at 18 h [6]: 26 µg/mL (≈ 46 µM)
Papp [7]: 4.5 ×10⁻⁶ cm/s

O=C(O)c1ccc(OCCCCCCn2c(=O)n(C(c3ccccc3)c3ccccc3)c(=O)c3ccccc32)cc1
IC50 [3]: 47 µM

O=C(O)c1ccc(OC/C=C/Cn2c(=O)n(C(c3ccccc3)c3ccccc3)c(=O)c3ccc(Sc4ccccc4)cc32)cc1
IC50 [3]: 2.1 µM
logD [4]: 4.8

O=C(O)c1ccc(OC/C=C/Cn2c(=O)n(C(c3ccccc3)c3ccccc3)c(=O)c3ccc(N4CCOCC4)cc32)cc1
IC50 [3]: 2.2 µM
logD [4]: 2.5
solubility at 18 h [6]: 48 µg/mL (≈ 79.5 µM)
Papp [7]: 1 ×10⁻⁶ cm/s

O=C(O)c1cccc(OC/C=C/Cn2c(=O)n(C(c3ccccc3)c3ccccc3)c(=O)c3ccc(Cl)cc32)c1
IC50 [3]: 100 µM

O=C(O)c1ccc(OC/C=C/Cn2c(=O)n(C(c3ccccc3)c3ccccc3)c(=O)c3cc(Cl)ccc32)cc1
IC50 [3]: 10 µM

O=C(O)c1ccc(OCCCCn2c(=O)n(C(c3ccccc3)c3ccccc3)c(=O)c3ccc(Cl)cc32)cc1
IC50 [3]: 2.5 µM

O=C(O)COc1ccc(Cn2c(=O)n(C(c3ccccc3)c3ccccc3)c(=O)c3ccccc32)cc1
IC50 [3]: 360 µM

O=C(O)c1ccc(OCCCCCn2c(=O)n(C(c3ccccc3)c3ccccc3)c(=O)c3ccccc32)cc1
IC50 [3]: 30 µM

O=C(O)c1ccc(OC/C=C\Cn2c(=O)n(C(c3ccccc3)c3ccccc3)c(=O)c3cc(F)ccc32)cc1
IC50 [3]: 40 µM

Nc1ccc2c(=O)n(C(c3ccccc3)c3ccccc3)c(=O)n(C/C=C/COc3ccc(C(=O)O)cc3)c2c1
IC50 [3]: 9 µM
logD [4]: 1.7
solubility at 18 h [6]: > 100 µg/mL
Papp [7]: 0.4 ×10⁻⁶ cm/s

O=C(O)c1ccc(OC/C=C\Cn2c(=O)n(C(c3ccccc3)c3ccccc3)c(=O)c3ccccc32)cc1
IC50 [3]: 44 µM

O=C(O)c1ccc(Cn2c(=O)c3cc(Cl)ccc3n(C(c3ccccc3)c3ccccc3)c2=O)cc1
IC50 [3]: 90 µM

O=C(O)c1ccc(OC/C=C/Cn2c(=O)n(C(c3ccccc3)c3ccccc3)c(=O)c3ccc(N4CCSCC4)cc32)cc1
IC50 [3]: 2.4 µM
logD [4]: 3.6

COc1ccc2c(=O)n(C(c3ccccc3)c3ccccc3)c(=O)n(C/C=C/COc3ccc(C(=O)O)cc3)c2c1
inhibition at 5 µM (MC9 [1]): 74%
inhibition at 5 µM (MC9 [2]): 99%
IC50 [3]: 3 µM
IC50 (Blood): 9 µM
logD [4]: 2.8
inhibition at 5 µM (MC9 [5]): -98%
solubility at 18 h [6]: 40 µg/mL (≈ 72.9 µM)
Papp [7]: 1.8 ×10⁻⁶ cm/s

CS(=O)(=O)c1ccc2c(=O)n(C(c3ccccc3)c3ccccc3)c(=O)n(C/C=C/COc3ccc(C(=O)O)cc3)c2c1
IC50 [3]: 15 µM
logD [4]: 1.4
solubility at 18 h [6]: > 100 µg/mL
Papp [7]: 0.3 ×10⁻⁶ cm/s

O=C(O)Cc1coc(-c2ccc(Cn3c(=O)n(C(c4ccccc4)c4ccccc4)c(=O)c4ccccc43)cc2)n1
IC50 [3]: 140 µM

O=C(O)c1ccc(OCCn2c(=O)n(C(c3ccccc3)c3ccccc3)c(=O)c3ccc(Cl)cc32)cc1
IC50 [3]: 10 µM

O=C(O)c1ccc(OCCn2c(=O)c3ccccc3n(C(c3ccccc3)c3ccccc3)c2=O)cc1
IC50 [3]: 10 µM

O=C(O)c1ccc(OCCn2c(=O)c3ccccc3n(Cc3ccccc3)c2=O)cc1
IC50 [3]: > 100 µM

O=C(O)c1ccc(OC/C=C\Cn2c(=O)c3ccccc3n(C(c3ccccc3)c3ccccc3)c2=O)cc1
IC50 [3]: 25 µM
solubility at 18 h [6]: 37 µg/mL (≈ 71.4 µM)

O=C(O)Cc1ccc(Cn2c(=O)n(C(c3ccccc3)c3ccccc3)c(=O)c3ccccc32)cc1
IC50 [3]: 260 µM

O=C(O)c1ccc(OC/C=C/Cn2c(=O)n(C(c3ccccc3)c3ccccc3)c(=O)c3ccc(Oc4ccccc4)cc32)cc1
IC50 [3]: 1.6 µM
logD [4]: 4.8
solubility at 18 h [6]: 15 µg/mL (≈ 24.6 µM)

O=C(O)c1ccc(OC/C=C/Cn2c(=O)n(C(c3ccccc3)c3ccccc3)c(=O)c3cc(F)ccc32)cc1
IC50 [3]: 6 µM

O=C(O)c1ccc(OCCn2c(=O)c3ccc(Cl)cc3n(C(c3ccccc3)c3ccccc3)c2=O)cc1
inhibition at 5 µM (MC9 [1]): 61%
inhibition at 5 µM (MC9 [2]): 93%
IC50 [3]: 4 µM
logD [4]: 3.3
inhibition at 5 µM (MC9 [5]): 0%

COC(=O)C1CCN(c2ccc3c(=O)n(C(c4ccccc4)c4ccccc4)c(=O)n(C/C=C/COc4ccc(C(=O)O)cc4)c3c2)CC1
IC50 [3]: 1.8 µM
logD [4]: 3.3
solubility at 18 h [6]: 30 µg/mL (≈ 45.5 µM)
Papp [7]: 1 ×10⁻⁶ cm/s

O=C(O)c1ccc(OC/C=C\Cn2c(=O)n(C(c3ccccc3)c3ccccc3)c(=O)c3cc(Br)ccc32)cc1
IC50 [3]: 30 µM

O=C(O)c1ccc(OC/C=C/Cn2c(=O)n(C(c3ccccc3)c3ccccc3)c(=O)c3cc(Br)ccc32)cc1
IC50 [3]: 9 µM

O=C(O)c1ccc(OC/C=C/Cn2c(=O)n(C(c3ccccc3)c3ccccc3)c(=O)c3ccccc32)cc1
inhibition at 5 µM (MC9 [1]): 52%
inhibition at 5 µM (MC9 [2]): 97%
IC50 [3]: 3 µM
IC50 (Blood): 14 µM

O=C(O)c1ccc(OC/C=C\Cn2c(=O)c3ccc(Cl)cc3n(C(c3ccccc3)c3ccccc3)c2=O)cc1
IC50 [3]: 60 µM
solubility at 18 h [6]: 51 µg/mL (≈ 92.2 µM)

O=C(O)Cc1ccc(Cn2c(=O)c3cc(Br)ccc3n(C(c3ccccc3)c3ccccc3)c2=O)cc1
IC50 [3]: 12 µM

O=C(O)c1ccc(OC/C=C/Cn2c(=O)n(C(c3ccccc3)c3ccccc3)c(=O)c3ccc(F)cc32)cc1
inhibition at 5 µM (MC9 [1]): 83%
inhibition at 5 µM (MC9 [2]): 99%
IC50 [3]: 1.4 µM
IC50 (Blood): 6 µM
logD [4]: 2.9
inhibition at 5 µM (MC9 [5]): -27%

O=C(O)c1ccc(OC/C=C/Cn2c(=O)c3ccc(Cl)cc3n(C(c3ccccc3)c3ccccc3)c2=O)cc1
IC50 [3]: 4.5 µM
solubility at 18 h [6]: 28 µg/mL (≈ 50.6 µM)

O=C(O)c1ccc(OC/C=C/Cn2c(=O)c3ccccc3n(C(c3ccccc3)c3ccccc3)c2=O)cc1
inhibition at 5 µM (MC9 [1]): 61%
inhibition at 5 µM (MC9 [2]): 98%
IC50 [3]: 2 µM
IC50 (Blood): 12 µM
inhibition at 5 µM (MC9 [5]): -15%
solubility at 18 h [6]: 51 µg/mL (≈ 98.3 µM)

O=C(O)c1ccc(Cn2c(=O)c3ccc(Cl)cc3n(C(c3ccccc3)c3ccccc3)c2=O)cc1
IC50 [3]: 80 µM

O=C(O)c1ccc(OC/C=C\Cn2c(=O)n(C(c3ccccc3)c3ccccc3)c(=O)c3ccc(Cl)cc32)cc1
IC50 [3]: 30 µM

Cc1ccc2c(=O)n(C(c3ccccc3)c3ccccc3)c(=O)n(C/C=C/COc3ccc(C(=O)O)cc3)c2c1
IC50 [3]: 2.8 µM
logD [4]: 3.2
solubility at 18 h [6]: 40 µg/mL (≈ 75.1 µM)
Papp [7]: 2 ×10⁻⁶ cm/s

O=C(O)C1CC1Cn1c(=O)c2cc(Br)ccc2n(C(c2ccccc2)c2ccccc2)c1=O (stereo not given)
IC50 [3]: 120 µM

O=C(O)c1ccc(OC/C=C/Cn2c(=O)c3cc(F)ccc3n(C(c3ccccc3)c3ccccc3)c2=O)cc1
IC50 [3]: 5.6 µM
solubility at 18 h [6]: 42 µg/mL (≈ 78.3 µM)

O=C(O)c1ccc(OC/C=C\Cn2c(=O)n(C(c3ccccc3)c3ccccc3)c(=O)c3cc(Cl)ccc32)cc1
IC50 [3]: 40 µM

O=C(O)c1ccc(OC/C=C/Cn2c(=O)n(C(c3ccccc3)c3ccccc3)c(=O)c3ccc(Cl)cc32)cc1
inhibition at 5 µM (MC9 [1]): 99%
inhibition at 5 µM (MC9 [2]): 98%
IC50 [3]: 1 µM
IC50 (Blood): 11 µM
inhibition at 5 µM (MC9 [5]): -45%

O=C(O)c1ccc(OCCCn2c(=O)n(C(c3ccccc3)c3ccccc3)c(=O)c3ccccc32)cc1
IC50 [3]: 50 µM

O=C(O)CCCOc1ccc(Cn2c(=O)n(C(c3ccccc3)c3ccccc3)c(=O)c3ccccc32)cc1
IC50 [3]: 40 µM

O=C(O)c1ccc(CCCc2c(CCNS(=O)(=O)Cc3ccc(Cl)c(Cl)c3)n(C(c3ccccc3)c3ccccc3)c3ccc(Cl)cc23)cc1 [EFIPLADIB]
IC50 [3]: 0.04 µM
